Experiments:
[1] = test system: MT4; assay: Ability to inhibit spread of viral infection in MT-4 human T-lymphoidcell infected by PI-resistant HIV-1 (strain Q-60C); assay type: functional; details: read-out: CIC95
How it was run: (§1)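 MT4 human T-lymphoid cells infected with HIV-1, either wild-type NL4-3 or engineered PI-resistant constructs (4X, K-60C, V-18C, Q-60C) carrying varied patterns of multiple PI resistance mutations; spread of infection in culture followed. Value is CIC95, the compound concentration inhibiting at least 95% of infectious viral spread relative to untreated virus control culture.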

[2] = target: Human immunodeficiency virus type 1 protease (Human immunodeficiency virus 1, UniProt Q72874); assay: Inhibitory activity against HIV-1 Protease
[3] = target: Cytochrome P450 3A4 (Homo sapiens, UniProt P08684); assay: Inhibition of human liver microsome Cytochrome P450 3A4
Cytochrome P450 3A4, sequence (P08684 whole entry): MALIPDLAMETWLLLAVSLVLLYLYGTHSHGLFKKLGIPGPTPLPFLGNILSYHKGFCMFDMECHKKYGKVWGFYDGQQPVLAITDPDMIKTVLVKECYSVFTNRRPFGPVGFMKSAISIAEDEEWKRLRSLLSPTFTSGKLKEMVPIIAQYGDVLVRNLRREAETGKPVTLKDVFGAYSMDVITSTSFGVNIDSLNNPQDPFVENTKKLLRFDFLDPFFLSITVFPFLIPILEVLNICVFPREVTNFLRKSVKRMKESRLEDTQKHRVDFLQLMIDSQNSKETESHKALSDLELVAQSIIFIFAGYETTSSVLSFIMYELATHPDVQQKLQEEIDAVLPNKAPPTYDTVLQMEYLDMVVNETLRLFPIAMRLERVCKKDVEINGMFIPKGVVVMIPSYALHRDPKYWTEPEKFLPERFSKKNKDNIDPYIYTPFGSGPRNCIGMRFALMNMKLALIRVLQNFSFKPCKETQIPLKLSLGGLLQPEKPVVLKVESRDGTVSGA

[4] = Plasma clearance after peroral administration at 10 mpk in dog; assay type: ADME, organism-based, Canis lupus familiaris; details: po, 10 mg/kg, read-out: Clp
How it was run: (§2)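 Dogs dosed both intravenously (2 mg/kg) and orally (10 mg/kg). Cmax, half-life, plasma clearance (mL/min/kg) and oral bioavailability (%) were derived from plasma drug levels. The study was IACUC-approved.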

[5] = Oral bioavailability in dog (dose 10 mg/kg); assay type: ADME, organism-based, Canis lupus familiaris; details: in vivo; how it was run: as §2
[6] = Half life period was determine after peroral administration at 10 mpk in dog; assay type: ADME, organism-based, Canis lupus familiaris; details: in vivo, po, 10 mg/kg; how it was run: as §2
[7] = test system: MT4; assay: Ability to inhibit spread of viral infection in MT-4 human T-lymphoidcell infected by PI-resistant HIV-1 (strain V-18C); assay type: functional; details: read-out: CIC95; how it was run: as §1
[8] = test system: MT4; assay: Ability to inhibit spread of viral infection in MT-4 human T-lymphoidcell infected by wild-type HIV-1(strain NL4-3); assay type: functional; details: read-out: CIC95; how it was run: as §1
[9] = target: Cytochrome P450 2C9 (Homo sapiens, UniProt P11712); assay: Inhibition of human liver microsome Cytochrome P450 2C9; assay type: ADME, microsomes
Cytochrome P450 2C9, sequence (P11712 whole entry): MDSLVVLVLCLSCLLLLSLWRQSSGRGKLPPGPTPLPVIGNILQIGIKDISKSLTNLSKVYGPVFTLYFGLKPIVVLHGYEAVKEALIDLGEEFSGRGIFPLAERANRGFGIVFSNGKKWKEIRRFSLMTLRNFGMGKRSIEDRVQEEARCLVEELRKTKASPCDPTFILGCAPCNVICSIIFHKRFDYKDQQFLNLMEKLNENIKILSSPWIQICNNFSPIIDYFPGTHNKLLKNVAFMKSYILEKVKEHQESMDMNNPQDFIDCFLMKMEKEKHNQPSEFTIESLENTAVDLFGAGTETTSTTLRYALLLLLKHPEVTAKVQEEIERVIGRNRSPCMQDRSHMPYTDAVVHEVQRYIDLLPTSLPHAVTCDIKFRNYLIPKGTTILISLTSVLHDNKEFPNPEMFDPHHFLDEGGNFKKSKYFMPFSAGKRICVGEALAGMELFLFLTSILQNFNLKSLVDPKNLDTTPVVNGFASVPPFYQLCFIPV

[10] = In vitro intrinsic clearance in human liver microsome; assay type: ADME; details: liver microsomes
How it was run: (§3)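 The compound was incubated with liver microsomes from rat, dog, rhesus and human. Metabolic stability was expressed as intrinsic clearance scaled to mL/min/kg.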

[11] = Cmax was determine after peroral administration at 10 mpk in dog; assay type: ADME, organism-based, Canis lupus familiaris; design: dose 10 mpk, route oral; details: in vivo, po, 10 mg/kg; how it was run: as §2
[12] = target: Cytochrome P450 2D6 (Homo sapiens, UniProt P10635); assay: Inhibition of human liver microsome Cytochrome P450 2D6; assay type: ADME, microsomes
Cytochrome P450 2D6, sequence (P10635 whole entry): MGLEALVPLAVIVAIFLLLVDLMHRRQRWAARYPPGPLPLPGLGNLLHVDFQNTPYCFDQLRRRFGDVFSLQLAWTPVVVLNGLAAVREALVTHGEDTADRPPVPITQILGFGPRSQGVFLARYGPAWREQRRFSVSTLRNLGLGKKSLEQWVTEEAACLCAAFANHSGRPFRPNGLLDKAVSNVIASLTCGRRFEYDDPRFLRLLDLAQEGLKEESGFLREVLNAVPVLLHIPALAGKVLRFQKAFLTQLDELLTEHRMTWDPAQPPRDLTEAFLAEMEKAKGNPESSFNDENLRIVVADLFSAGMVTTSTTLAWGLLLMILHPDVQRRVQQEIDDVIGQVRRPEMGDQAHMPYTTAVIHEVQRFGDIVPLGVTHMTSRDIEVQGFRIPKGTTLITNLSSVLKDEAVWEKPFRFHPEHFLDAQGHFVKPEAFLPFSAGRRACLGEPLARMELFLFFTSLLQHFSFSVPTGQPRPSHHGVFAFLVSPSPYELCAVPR

[13] = test system: MT4; assay: Ability to inhibit spread of viral infection in MT-4 human T-lymphoidcell infected by PI-resistant HIV-1 (strain K-60C); assay type: functional; details: read-out: CIC95; how it was run: as §1
[14] = test system: MT4; assay: Ability to inhibit spread of viral infection in MT-4 human T-lymphoidcell infected by PI-resistant HIV-1 (strain 4X Virus); assay type: functional; details: read-out: CIC95; how it was run: as §1
[15] = test system: Rhesus monkey; assay: Area under curve was determine after peroral administration at 10 mpk in Rhesus; assay type: ADME, organism-based, Macaca mulatta; details: in vivo, po, 10 mg/kg
How it was run: (§4)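 Rhesus monkeys were given 10 mg/kg orally and 2 mg/kg intravenously. Cmax, half-life, AUC, plasma clearance (mL/min/kg) and bioavailability (%) were taken from plasma concentration profiles.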

[16] = Intrinsic clearance in rat liver microsome; assay type: ADME; details: liver microsomes; how it was run: as §3
[17] = Area under curve was determine after peroral administration at 20 mpk in Rat; assay type: ADME, organism-based; details: in vivo, po, 20 mg/kg
How it was run: (§5)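 Rats were dosed orally across 10–160 mg/kg (10, 20, 50, 160). The 10 mg/kg oral arm was paired with 5 mg/kg intravenous dosing. Cmax, AUC, half-life, plasma clearance (mL/min/kg) and bioavailability (%) were determined at each oral dose.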

[18] = Cmax was determine after peroral administration at 10 mpk in Rat; assay type: ADME, organism-based; design: dose 10 mpk, route oral; details: in vivo, po, 10 mg/kg; how it was run: as §5
[19] = Cmax was determine after peroral administration at 10 mpk in Rhesus; assay type: ADME, organism-based, Macaca mulatta; design: dose 10 mpk, route oral; details: rhesus monkey, in vivo, po, 10 mg/kg; how it was run: as §4
[20] = Half life period was determine after peroral administration at 10 mpk in Rat; assay type: ADME, organism-based; details: in vivo, po, 10 mg/kg; how it was run: as §5
[21] = Cmax was determine after peroral administration at 50 mpk in Rat; assay type: ADME, organism-based; design: dose 50 mpk, route oral; details: in vivo, po, 50 mg/kg; how it was run: as §5
[22] = Intrinsic clearance in Rhesus liver microsome; assay type: ADME, Macaca mulatta; details: rhesus monkey, liver microsomes; how it was run: as §3
[23] = Area under curve was determine after peroral administration at 160 mpk in Rat; assay type: ADME, organism-based; details: in vivo, po, 160 mg/kg; how it was run: as §5
[24] = Oral bioavailability after peroral administration at 10 mpk in Rat; assay type: ADME, organism-based; details: in vivo, 10 mg/kg; how it was run: as §5
[25] = test system: Rattus norvegicus; assay: Area under curve was determine after peroral administration at 10 mpk in Rat; assay type: ADME, organism-based; details: in vivo, po, 10 mg/kg; how it was run: as §5
[26] = test system: Rhesus monkey; assay: Plasma clearance after peroral administration at 10 mpk in Rhesus; assay type: ADME, organism-based, Macaca mulatta; details: in vivo, po, 10 mg/kg; how it was run: as §4
[27] = Cmax was determine after peroral administration at 20 mpk in Rat; assay type: ADME, organism-based; design: dose 20 mpk, route oral; details: in vivo, po, 20 mg/kg; how it was run: as §5
[28] = Intrinsic clearance in dog liver microsome; assay type: ADME, Canis lupus familiaris; details: liver microsomes; how it was run: as §3
[29] = test system: Rattus norvegicus; assay: Plasma clearance after peroral administration at 10 mpk in Rat; assay type: ADME, organism-based; details: in vivo, po, 10 mg/kg; how it was run: as §5
[30] = Oral bioavailability after peroral administration at 50 mpk in Rat; assay type: ADME, organism-based; details: in vivo, 50 mg/kg; how it was run: as §5
[31] = Half life period was determine after peroral administration at 10 mpk in Rhesus; assay type: ADME, organism-based, Macaca mulatta; details: rhesus monkey, in vivo, po, 10 mg/kg; how it was run: as §4
[32] = Oral bioavailability after peroral administration at 20 mpk in Rat; assay type: ADME, organism-based; details: in vivo, 20 mg/kg; how it was run: as §5
[33] = Area under curve was determine after peroral administration at 50 mpk in Rat; assay type: ADME, organism-based; details: in vivo, po, 50 mg/kg; how it was run: as §5
[34] = Cmax was determine after peroral administration at 160 mpk in Rat; assay type: ADME, organism-based; design: dose 160 mpk, route oral; details: in vivo, po, 160 mg/kg; how it was run: as §5
[35] = Oral bioavailability in Rhesus monkey (dose 10 mg/kg p.o.); assay type: ADME, organism-based, Macaca mulatta; details: in vivo; how it was run: as §4
[36] = Oral bioavailability after peroral administration at 160 mpk in Rat; assay type: ADME, organism-based; details: in vivo, 160 mg/kg; how it was run: as §5

SMILES: CC(C)(c1ncc(-c2cccnc2)o1)N1CCN(C[C@@H](O)C[C@@H](Cc2ccccc2)C(=O)N[C@H]2c3ccccc3OC[C@H]2O)[C@H](C(=O)NCC(F)(F)F)C1
- IC95 [1]: 31 nM
- IC50 [2]: 0.04 nM
- IC50 [3]: 110 nM
- CL/F [4]: 21 mL/min/kg
- bioavailability [5]: 10%
- half-life [6]: 1.57 h
- IC95 [7]: 125 nM
- IC95 [8]: ≤ 8 nM
- IC50 [9]: 33000 nM
- CLint scaled [10]: 27 mL/min/kg
- Cmax [11]: 3800 nM
- IC50 [12]: 10500 nM
- IC95 [13]: 31 nM

SMILES: O=C(N[C@H]1c2ccccc2OC[C@H]1O)[C@H](Cc1ccccc1)C[C@H](O)CN1CCN(Cc2ncc(-c3ccccn3)o2)C[C@H]1C(=O)NCC(F)(F)F
- IC95 [14]: 31 nM
- IC95 [1]: 125 nM
- IC50 [2]: 0.13 nM
- IC95 [7]: 125 nM
- IC95 [8]: 23 nM

SMILES: CC(C)(C)NC(=O)[C@@H]1CN(Cc2cccnc2)CCN1C[C@@H](O)C[C@@H](Cc1ccccc1)C(=O)N[C@H]1c2ccccc2C[C@H]1O
- IC95 [14]: 400 nM
- IC95 [1]: > 1000 nM
- IC95 [7]: > 1000 nM
- IC95 [8]: 50 nM
- IC95 [13]: > 1000 nM

SMILES: COc1cncc(-c2cnc(C(C)(C)N3CCN(C[C@@H](O)C[C@@H](Cc4ccccc4)C(=O)N[C@H]4c5ccccc5OC[C@H]4O)[C@H](C(=O)NCC(F)(F)F)C3)o2)c1
- AUC [15]: 0.12 µM·h
- IC95 [1]: 31 nM
- CLint [16]: 87 mL/min/kg
- AUC [17]: 0.38 µM·h
- Cmax [18]: 40 nM
- IC50 [2]: 0.02 nM
- Cmax [19]: 100 nM
- half-life [20]: 0.433 h
- Cmax [21]: 3060 nM
- IC50 [3]: 40 nM
- CLint [22]: 120 mL/min/kg
- CL/F [4]: 18 mL/min/kg
- AUC [23]: 15.7 µM·h
- bioavailability [24]: 1.5%
- AUC [25]: 0.03 µM·h
- bioavailability [5]: 30%
- Clp [26]: 33 mL/min/kg
- half-life [6]: 1.02 h
- IC95 [7]: 15 nM
- Cmax [27]: 370 nM
- IC95 [8]: ≤ 8 nM
- CLint [28]: 67 mL/min/kg
- Clp [29]: 104 mL/min/kg
- bioavailability [30]: 40.5%
- IC50 [9]: 30000 nM
- CLint scaled [10]: 13 mL/min/kg
- Cmax [11]: 4300 nM
- IC50 [12]: 8700 nM
- half-life [31]: 1.22 h
- bioavailability [32]: 9.2%
- AUC [33]: 4.02 µM·h
- IC95 [13]: 15 nM
- Cmax [34]: 6880 nM
- bioavailability [35]: 2.2%
- bioavailability [36]: 47.2%

SMILES: CC(C)(c1ncc(-c2cnccc2Cl)o1)N1CCN(C[C@@H](O)C[C@@H](Cc2ccccc2)C(=O)N[C@H]2c3ccccc3OC[C@H]2O)[C@H](C(=O)NCC(F)(F)F)C1
- IC50 [2]: 0.02 nM
- IC50 [3]: 40 nM
- CL/F [4]: 19 mL/min/kg
- bioavailability [5]: 8%
- half-life [6]: 1.53 h
- IC95 [7]: 31 nM
- IC95 [8]: ≤ 8 nM
- IC50 [9]: 21000 nM
- CLint scaled [10]: 35 mL/min/kg
- Cmax [11]: 1000 nM
- IC50 [12]: 4170 nM
- IC95 [13]: 16 nM

SMILES: O=C(N[C@H]1c2ccccc2OC[C@H]1O)[C@H](Cc1ccccc1)C[C@H](O)CN1CCN(Cc2ccc(-c3ccccn3)o2)C[C@H]1C(=O)NCC(F)(F)F
- IC95 [1]: 15 nM
- IC50 [2]: 0.05 nM
- IC95 [7]: 15 nM
- IC95 [8]: ≤ 8 nM
- IC95 [13]: 31 nM

SMILES: O=C(N[C@H]1c2ccccc2OC[C@H]1O)[C@H](Cc1ccccc1)C[C@H](O)CN1CCN(Cc2ncc(-c3cccnc3)o2)C[C@H]1C(=O)NCC(F)(F)F
- IC95 [14]: 62 nM
- IC95 [1]: 125 nM
- IC50 [2]: 0.14 nM
- IC95 [7]: 250 nM
- IC95 [8]: 27 nM
- IC95 [13]: 125 nM

SMILES: O=C(N[C@H]1c2ccccc2OC[C@H]1O)[C@H](Cc1ccccc1)C[C@H](O)CN1CCN(Cc2ncc(-c3ccncc3)o2)C[C@H]1C(=O)NCC(F)(F)F
- IC95 [14]: 62 nM
- IC95 [1]: 250 nM
- IC50 [2]: 0.1 nM
- IC95 [7]: 125 nM
- IC95 [8]: 23 nM
- IC95 [13]: 125 nM

SMILES: CC(C)(c1ncc(-c2ccccn2)o1)N1CCN(C[C@@H](O)C[C@@H](Cc2ccccc2)C(=O)N[C@H]2c3ccccc3OC[C@H]2O)[C@H](C(=O)NCC(F)(F)F)C1
- IC95 [1]: 15 nM
- IC50 [2]: 0.04 nM
- IC50 [3]: 5000 nM
- IC95 [7]: 62 nM
- IC95 [8]: ≤ 8 nM
- IC50 [9]: 28000 nM
- CLint scaled [10]: 500 mL/min/kg
- IC50 [12]: 22200 nM
- IC95 [13]: 31 nM

— ChEMBL document CHEMBL1136139, “The design, synthesis and evaluation of novel HIV-1 protease inhibitors with high potency against PI-resistant viral strains” (Bioorg Med Chem Lett, 2003)
